Measurements taken from ChEMBL document CHEMBL3102735, “Enhancing the pharmacodynamic profile of a class of selective COX-2 inhibiting nitric oxide donors” (Bioorg Med Chem, 2014).
pIC50: −log10 of the molar value. ≈ marks a conversion by molar mass, not a printed value. Calls of active or inactive are those of the source. No cut-off for these calls is given here.

What was measured:
[1] = Metabolic stability in Sprague-Dawley rat plasma assessed as compound remaining after 120 mins by LC-MS/MS analysis; format: ADME, cell-free; settings: read-out: Stability
Method in brief: (§1)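 Compound (12 µL of 1 mM DMSO solution into 588 µL medium) incubated in PBS pH 7.4, pepsin-free SGF pH 1.5, or EDTA rat plasma. Aliquots taken at 0, 30, 60, 120 min and quenched with ice-cold acetonitrile containing internal standard; parent remaining as percent.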

[2] = Metabolic stability in Sprague-Dawley rat plasma assessed as compound remaining after 30 mins by LC-MS/MS analysis; format: ADME, cell-free; settings: read-out: Stability; method in brief: as §1
[3] = Stability of the compound in phosphate buffer saline assessed as compound remaining at pH 7.4 after 60 mins by LC-MS/MS analysis; format: physicochemical; settings: read-out: Stability
Method in brief: (§2)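 1 mM DMSO stock added to 0.01 M PBS (pH 7.4) or 0.05 M simulated gastric fluid without pepsin (pH 1.5 with HCl); incubated in hybridisation oven; aliquots at 0, 30, 60, 120 min quenched with ice-cold acetonitrile containing internal standard; parent remaining (%) measured.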

[4] = Stability of the compound in simulated gastric fluid assessed as compound remaining at pH 1.5 after 60 mins by LC-MS/MS analysis; format: physicochemical; settings: read-out: Stability; method in brief: as §2
[5] = Stability of the compound in simulated gastric fluid assessed as compound remaining at pH 1.5 after 120 mins by LC-MS/MS analysis; format: physicochemical; settings: read-out: Stability; method in brief: as §2
[6] = Stability of the compound in simulated gastric fluid assessed as compound remaining at pH 1.5 after 30 mins by LC-MS/MS analysis; format: physicochemical; settings: read-out: Stability; method in brief: as §2
[7] = Metabolic stability in Sprague-Dawley rat plasma assessed as compound remaining after 60 mins by LC-MS/MS analysis; format: ADME, cell-free; settings: read-out: Stability; method in brief: as §1
[8] = Stability of the compound in phosphate buffer saline assessed as compound remaining at pH 7.4 after 30 mins by LC-MS/MS analysis; format: physicochemical; settings: read-out: Stability; method in brief: as §2
[9] = Solubility of the compound in phosphate buffer saline at pH 7.4 after 90 mins by HPLC analysis; format: physicochemical
Method in brief: (§3)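 DMSO stock (20 mM) diluted 2 µL into 198 µL PBS 0.01 M pH 7.4 or pepsin-free SGF 0.05 M pH 1.5, duplicate wells, shaken 90 min at 300 rpm. Filtrates analysed by HPLC with photodiode-array detection against seven-point standards (1–200 µM).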

[10] = Stability of the compound in phosphate buffer saline assessed as compound remaining at pH 7.4 after 120 mins by LC-MS/MS analysis; format: physicochemical; settings: read-out: Stability; method in brief: as §1
[11] = Solubility of the compound in simulated gastric fluid at pH 1.5 after 90 mins by HPLC analysis; format: ADME; method in brief: as §3
Mus musculus [12] = experiment: Analgesic activity in Swiss albino mouse assessed as reduction of acetic acid-induced writhing at 10 mg/kg, po measured every 10 mins after 5 mins of administration relative to control; format: functional; design: scale not given: the % may be the effect or the level left
Method in brief: (§4)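 Male Swiss albino mice (23–25 g), compound given orally in CMC vehicle; writhing induced by 0.6% acetic acid (10 mL/kg) ip. Stretching movements counted for 10 min, starting 5 min after administration; percent reduction versus CMC-treated animals.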

[13] = molecular target: T1, Prostaglandin G/H synthase 1 (Mus musculus, UniProt P22437); experiment: Inhibition of COX-1 in mouse J774 cells using arachidonic acid as substrate assessed as inhibition of prostaglandin E2 production preincubated for 15 mins followed by substrate addition measured after 30 mins by RIA; format: cell-based
T1 sequence (P22437 whole entry): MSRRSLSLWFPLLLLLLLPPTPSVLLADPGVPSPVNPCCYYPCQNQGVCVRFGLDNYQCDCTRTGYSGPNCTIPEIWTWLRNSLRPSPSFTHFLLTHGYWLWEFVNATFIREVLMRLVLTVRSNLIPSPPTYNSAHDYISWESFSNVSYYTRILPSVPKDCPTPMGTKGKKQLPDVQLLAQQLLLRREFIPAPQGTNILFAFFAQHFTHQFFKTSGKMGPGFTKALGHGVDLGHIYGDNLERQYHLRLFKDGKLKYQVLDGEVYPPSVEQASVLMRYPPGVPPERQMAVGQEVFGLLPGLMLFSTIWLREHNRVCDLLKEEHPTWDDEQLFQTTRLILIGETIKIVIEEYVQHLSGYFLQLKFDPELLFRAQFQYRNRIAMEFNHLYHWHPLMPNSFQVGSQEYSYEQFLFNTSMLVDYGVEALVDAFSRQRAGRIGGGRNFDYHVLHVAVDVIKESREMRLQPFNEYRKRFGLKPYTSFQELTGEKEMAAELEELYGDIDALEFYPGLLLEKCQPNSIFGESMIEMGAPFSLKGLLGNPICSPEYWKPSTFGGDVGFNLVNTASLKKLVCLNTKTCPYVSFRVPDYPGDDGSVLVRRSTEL
Method in brief: (§5)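 J774 murine macrophages pretreated 15 min with compound (10 µM; lower concentrations 0.01–1 µM where needed), then incubated 30 min at 37 °C with 15 µM arachidonic acid; supernatant PGE2 measured by RIA. Triplicate wells, mean of three experiments of percent inhibition versus control; IC50 by sigmoidal fit.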

Mus musculus [14] = experiment: Analgesic activity in po dosed Swiss albino mouse assessed as reduction of acetic acid-induced writhing measured every 10 mins after 5 mins of administration; format: functional, organism-based; method in brief: as §4
Thoracic aorta [15] = experiment: Ex vivo vasorelaxant activity in Wistar rat endothelium thoracic aortic ring assessed as reduction of KCl-induced contraction at 0.001 uM to 10 uM relative to control; format: functional
Method in brief: (§6)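 Endothelium-denuded thoracic aortic rings from male Wistar rats (250–350 g) in oxygenated Tyrode-type buffer at 37 °C, isometric tension recording. Rings precontracted with 30 mM KCl, then 3-fold increasing compound concentrations (1 nM–10 µM) added, also with 1 µM ODQ preincubated. Emax as % of KCl tone; pIC50; mean ± SE of 6–10 experiments.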

J774 = experiment: Selectivity index, ratio of IC50 for COX-1 to IC50 for COX-2 in mouse J774 cells; format: cell-based
Method in brief: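 J774 macrophages stimulated 24 h with E. coli LPS (10 µg/mL) to induce COX-2, with or without compound (0.01–10 µM); supernatant PGE2 by RIA. Triplicate wells, three experiments, percent inhibition versus control, IC50 by sigmoidal fit; selectivity as COX-1/COX-2 IC50 ratio.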

Mus musculus [16] = experiment: Analgesic activity in Swiss albino mouse assessed as reduction of acetic acid-induced writhing at 40 mg/kg, po measured every 10 mins after 5 mins of administration relative to control; format: functional; design: scale not given: the % may be the effect or the level left; method in brief: as §4
[17] = molecular target: T2, Prostaglandin G/H synthase 2 (Mus musculus, UniProt Q05769); experiment: Inhibition of LPS-induced COX-2 in mouse J774 cells using arachidonic acid as substrate assessed as inhibition of prostaglandin E2 production preincubated for 15 mins followed by substrate addition measured after 30 mins by RIA; format: cell-based
T2 sequence (Q05769 whole entry): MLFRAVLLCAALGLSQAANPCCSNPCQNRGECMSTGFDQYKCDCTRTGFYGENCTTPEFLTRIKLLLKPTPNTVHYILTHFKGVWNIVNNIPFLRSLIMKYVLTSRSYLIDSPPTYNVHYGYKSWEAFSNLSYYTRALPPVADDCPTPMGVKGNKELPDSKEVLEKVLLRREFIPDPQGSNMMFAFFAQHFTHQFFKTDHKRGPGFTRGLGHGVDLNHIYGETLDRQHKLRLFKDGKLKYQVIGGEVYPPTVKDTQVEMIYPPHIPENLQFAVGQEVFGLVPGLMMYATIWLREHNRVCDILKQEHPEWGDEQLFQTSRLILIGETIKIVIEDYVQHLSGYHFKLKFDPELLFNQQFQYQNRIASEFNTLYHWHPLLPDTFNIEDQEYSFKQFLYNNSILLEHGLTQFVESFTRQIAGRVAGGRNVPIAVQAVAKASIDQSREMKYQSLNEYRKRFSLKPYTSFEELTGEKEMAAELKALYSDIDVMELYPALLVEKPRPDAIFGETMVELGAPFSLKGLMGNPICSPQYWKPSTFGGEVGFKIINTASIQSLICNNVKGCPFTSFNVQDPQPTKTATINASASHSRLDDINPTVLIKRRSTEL

[18] = molecular target: T3, Prostaglandin G/H synthase 1 (Mus musculus) (UniProt P22437); experiment: Inhibition of COX-1 in mouse J774 cells using arachidonic acid as substrate assessed as inhibition of prostaglandin E2 production at 10 uM preincubated for 15 mins followed by substrate addition measured after 30 mins by RIA; format: cell-based; method in brief: as §5
T3 sequence (whole entry): T1 sequence (P22437 whole entry)

Thoracic aorta [19] = experiment: Ex vivo vasorelaxant activity in Wistar rat endothelium thoracic aortic ring assessed as reduction of KCl-induced contraction in presence of guanylate cyclase inhibitor ODQ; format: functional; method in brief: as §6
[20] = molecular target: T4, Prostaglandin G/H synthase 2 (Mus musculus) (UniProt Q05769); experiment: Inhibition of LPS-induced COX-2 in mouse J774 cells using arachidonic acid as substrate assessed as inhibition of prostaglandin E2 production at 10 uM preincubated for 15 mins followed by substrate addition measured after 30 mins by RIA; format: cell-based
T4 sequence (whole entry): T2 sequence (Q05769 whole entry)

Mus musculus [21] = experiment: Analgesic activity in Swiss albino mouse assessed as reduction of acetic acid-induced writhing at 20 mg/kg, po measured every 10 mins after 5 mins of administration relative to control; format: functional; design: scale not given: the % may be the effect or the level left; method in brief: as §4

Compound | remaining at 2 h [1] [%] | remaining at 0.5 h [2] [%] | remaining at 1 h [3] [%] | remaining at 1 h [4] [%] | remaining at 2 h [5] [%] | remaining at 0.5 h [6] [%] | remaining at 1 h [7] [%] | remaining at 0.5 h [8] [%] | solubility at 1.5 h [9] [µM] | remaining at 2 h [10] [%] | solubility at 1.5 h [11] [µM] | pIC50 [13] | inhibition [18] [%] | inhibition [20] [%] | Activity (Mus musculus [14]) | Emax (Thoracic aorta [15]) [%] | Ratio IC50 (J774) | Activity (Mus musculus [16]) [%] | Activity (Thoracic aorta [19]) | Activity (Mus musculus [21]) [%] | other results
Cc1c(C(N)C(=O)OCCO[N+](=O)[O-])cc(-c2ccc(S(C)(=O)=O)cc2)n1-c1ccc(F)cc1 (stereo not given) | 0 | 0 | 75 | 100 | 100 | 100 | 0 | 75 | 80 (≈ 39.3 µg/mL) | 75 | > 200 | – | – | – | – | – | – | – | – | – | –
Cc1c(CC(=O)NC(CO[N+](=O)[O-])C(=O)O)cc(-c2ccc(S(C)(=O)=O)cc2)n1-c1ccc(F)cc1 (stereo not given) | – | – | – | – | – | – | – | – | 90.5 (≈ 47 µg/mL) | – | 112 (≈ 58.2 µg/mL) | < 5.00 | 0 | 100 | Dose-dependent effect | 25 | > 32 | 50 | inactive | 29 | Activity (Mus musculus [12]): 0%; pIC50 [17]: 6.51
Cc1c(CC(=O)NC(CCO[N+](=O)[O-])C(=O)O)cc(-c2ccc(S(C)(=O)=O)cc2)n1-c1cccc(F)c1 (racemic) | – | – | – | – | – | – | – | – | – | – | – | < 5.00 | 27 | 43 | Dose-dependent effect | 25 | > 6 | 23 | inactive | 10 | –
Cc1c(CC(=O)NC(CCO)C(=O)O)cc(-c2ccc(S(C)(=O)=O)cc2)n1-c1cccc(F)c1 (racemic) | – | – | – | – | – | – | – | – | – | – | – | < 5.00 | 16 | 79 | – | – | > 10 | – | – | – | –

Further lines, with some results ahead:

remaining at 2 h [1] [%] | remaining at 0.5 h [2] [%] | remaining at 1 h [3] [%] | remaining at 1 h [4] [%] | remaining at 2 h [5] [%] | remaining at 0.5 h [6] [%] | remaining at 1 h [7] [%] | remaining at 0.5 h [8] [%] | solubility at 1.5 h [9] [µM] | remaining at 2 h [10] [%] | solubility at 1.5 h [11] [µM] | pIC50 [13] | inhibition [18] [%] | inhibition [20] [%] | Compound | Activity (Mus musculus [14]) | Emax (Thoracic aorta [15]) [%] | Ratio IC50 (J774) | Activity (Mus musculus [16]) [%] | Activity (Thoracic aorta [19]) | Activity (Mus musculus [21]) [%] | other results
0 | 0 | 53.6 | 65.7 | 42.8 | 80.2 | 0 | 74.1 | – | 0.15 | < 1 | – | – | – | Cc1c(CC(=O)OCCO[N+](=O)[O-])cc(-c2ccc(S(C)(=O)=O)cc2)n1-c1cccc(F)c1 | – | – | – | – | – | – | –
– | – | – | – | – | – | – | – | > 200 | – | 150 (≈ 71.3 µg/mL) | < 5.00 | 0 | 95 | Cc1c(CC(=O)NCCO[N+](=O)[O-])cc(-c2ccc(S(C)(=O)=O)cc2)n1-c1cccc(F)c1 | Dose-dependent effect | 49 | > 33 | 55 | inactive | 37 | Activity (Mus musculus [12]): 18%; pIC50 [17]: 6.52
